Laboratory results published in ChEMBL document CHEMBL1159062, “Towards the synthesis of bisubstrate inhibitors of protein farnesyltransferase: Synthesis and biological evaluation of new farnesylpyrophosphate analogues” (Bioorg Med Chem, 2010).
Active and inactive are the calls of the source. The rule behind the calls is not given here.

What was measured:
[1] = target: T1, Protein farnesyltransferase (Homo sapiens, UniProt P49354+P49356); experiment: Inhibition of human recombinant FTase by fluorescent-based assay; assay type: protein-complex assay
[2] = target: T1, Protein farnesyltransferase; experiment: Binding affinity to FPP site of human recombinant FTase by competitive Michaelis-Menten analysis; assay type: protein-complex assay
How it was run: (§1)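 Partially purified recombinant human FTase, fluorescent farnesylation of dansyl-GCVLS. Buffer: 5.8 mM DTT, 6 mM MgCl2, 12 µM ZnCl2, 0.18% octyl-glucopyranoside, 53 mM Tris/HCl pH 7.5. Kinetics: FPP varied with Dns-GCVLS fixed at 2.5 µM, or peptide varied with FPP fixed at 10 µM.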

[3] = target: T1, Protein farnesyltransferase; experiment: Binding affinity to Dns-GCVLS peptide site of human recombinant FTase by competitive Michaelis-Menten analysis; assay type: protein-complex assay; how it was run: as §1
[4] = Inhibition of yeast recombinant FTase by fluorescent-based assay; parameters: species or system Saccharomyces cerevisiae
[5] = tested on: Trypanosoma brucei brucei; experiment: Antitrypanosomal activity against Trypanosoma brucei brucei WT2913 procyclic form at 10 uM after 72 hrs by alamar blue assay; assay type: functional; settings: for inhibition at 10 µM: WT2913, 72 h
How it was run: (§2)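 Strain WT 2913 procyclic forms kept in semi-defined medium 79 + 10% heat-inactivated FCS at 27 °C. Log-phase cells spun at 3000g and seeded at 1 × 10^6 cells/mL. Exposed 72 h to 0–100 µM inhibitor in 1% final DMSO. Resazurin (AlamarBlue) fluorescence read after a further 4 h, ex 530/em 590 nm. Growth inhibition versus untreated; triplicates, done twice.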

[6] = tested on: Trypanosoma brucei brucei; experiment: Antitrypanosomal activity against Trypanosoma brucei brucei 93 blood stream form at 10 uM after 72 hrs by alamar blue assay; assay type: functional; settings: for inhibition at 10 µM: Trypanosoma brucei, 93, 72 h
How it was run: (§3)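 Strain 93 bloodstream forms cultured in HMI9 + 10% FCS, 37 °C, 5% CO2. Log-phase cells harvested at 3000g and seeded at 3 × 10^4 cells/mL. Inhibitors 0–100 µM, final DMSO 1%, 72 h. AlamarBlue (resazurin) added, read 4 h later at ex 530/em 590 nm. Inhibition relative to drug-free cells; triplicates, experiment repeated twice.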

KB [7] = experiment: Cytotoxicity against human KB cells at 10 uM after 72 hrs by MTS assay; assay type: functional
How it was run: (§4)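 KB cells seeded at 2000/well and exposed 72 h to compound in medium with 1% final DMSO; docetaxel as positive control. Viability by MTS, OD 490 nm. Cytotoxicity index = OD treated/OD control × 100, from triplicates across three experiments.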

Plasmodium falciparum = experiment: Antiplasmodial activity against Plasmodium falciparum FcB1/Columbia assessed as [3H]hypoxanthine incorporation after 24 hrs by liquid scintillation spectrophotometer; assay type: functional, organism-based
How it was run: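 FcB1/Colombia (chloroquine-resistant) grown on human erythrocytes in RPMI 1640 + 8% heat-inactivated human serum, 37 °C, 3% CO2/6% O2/91% N2. Twofold serial dilutions from 10 mM DMSO stocks; asynchronous cultures at 1% parasitemia, 1% final hematocrit, 24 h, then 0.5 µCi [3H]-hypoxanthine for 24 h more. Freeze-thaw, filter harvest, scintillation counting versus same-plate control. IC50 from concentration–response curve; mean ± SD of several independent experiments.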

[8] = target: T1, Protein farnesyltransferase; experiment: Binding affinity to CaaX site of human recombinant FTase by non-competitive Michaelis-Menten analysis for enzyme-substrate-inhibitor complex; assay type: protein-complex assay; how it was run: as §1
[9] = target: T1, Protein farnesyltransferase; experiment: Binding affinity to CaaX site of human recombinant FTase by non-competitive Michaelis-Menten analysis for enzyme-inhibitor complex; assay type: protein-complex assay; how it was run: as §1
[10] = tested on: Trypanosoma brucei brucei; experiment: Antitrypanosomal activity against Trypanosoma brucei brucei WT2913 procyclic form at 1 uM after 72 hrs by alamar blue assay; assay type: functional, organism-based; how it was run: as §2
KB [11] = experiment: Cytotoxicity against human KB cells at 1 uM after 72 hrs by MTS assay; assay type: functional, cell-based; how it was run: as §4
[12] = tested on: Trypanosoma brucei brucei; experiment: Antitrypanosomal activity against Trypanosoma brucei brucei 93 blood stream form at 1 uM after 72 hrs by alamar blue assay; assay type: functional; how it was run: as §3

CC(C)=CCC/C(C)=C/CC/C(C)=C/CC(CCCc1nccn1C)(C(=O)O)C(=O)O
IC50 ([1]; read-out: IC50): 21 µM

CC(C)=CCC/C(C)=C/CC/C(C)=C/CC(C(=O)O)C(=O)O
Ki [2]: 0.26 µM
IC50 ([1]; read-out: IC50): 0.9 µM
Activity [3]: inactive
IC50 ([4]; read-out: IC50): 4 µM

CSCC[C@H](NC(=O)[C@H](Cc1ccccc1)NC(=O)[C@@H](NCc1cnc(CCCC(CC(=O)O)C(=O)O)n1C)C(C)C)C(=O)O (stereo partly specified)
IC50 ([1]; read-out: IC50): 60 µM

CC(C)=CCC/C(C)=C/CC/C(C)=C/C=C/C(N)=O
IC50 [1]: Not Active
IC50 [4]: Not Active

CCOC(=O)C(C/C=C(\C)CC/C=C(\C)CCC=C(C)C)(CCCc1ncc(CN[C@H](C(=O)N[C@@H](Cc2ccccc2)C(=O)N[C@@H](CCSC)C(=O)O)C(C)C)n1C)C(=O)O (stereo partly specified)
Ki [2]: 0.23 µM
IC50 ([1]; read-out: IC50): 0.24 µM
inhibition [5]: inactive
inhibition [6]: inactive
inhibition (KB [7]): inactive
IC50 (Plasmodium falciparum): 31.4 µM
Ki [8]: 5.6 µM
Ki [9]: 7.7 µM

CC(C)=CCC/C(C)=C/CC/C(C)=C/CCC(=O)CCCC(=O)O
IC50 ([1]; read-out: IC50): 60 µM
IC50 ([4]; read-out: IC50): 15 µM

CC(C)=CCC/C(C)=C/CC/C(C)=C/CCC(=O)NC(C(=O)O)C(=O)O
IC50 ([1]; read-out: IC50): 60 µM
IC50 ([4]; read-out: IC50): 200 µM

CC(C)=CCC/C(C)=C/CC/C(C)=C/CCC(=O)NS(=O)(=O)c1ccccc1
IC50 ([1]; read-out: IC50): > 200 µM
IC50 ([4]; read-out: IC50): > 200 µM

CCOC(=O)C(C/C=C/c1ncc(CN[C@H](C(=O)N[C@@H](Cc2ccccc2)C(=O)N[C@@H](CCSC)C(=O)OC)C(C)C)n1C)(C/C=C(\C)CC/C=C(\C)CCC=C(C)C)C(=O)OCC
IC50 [1]: Not Active
inhibition at 10 µM [5]: 28%
inhibition at 10 µM [6]: 92%
Activity [10]: inactive
Activity (KB [11]): inactive
inhibition at 10 µM (KB [7]): 60%
IC50 (Plasmodium falciparum): 1.1 µM
Activity [12]: 64%

CCOC(=O)C(C/C=C(\C)CC/C=C(\C)CCC=C(C)C)(CCCc1nccn1C)C(=O)OCC
inhibition at 10 µM [6]: 89%
IC50 (Plasmodium falciparum): 4 µM
Activity [12]: 24%

CCCCCCCCCCCCCC/C(C(=O)O)=C(\C)C(=O)O [CHAETOMELLIC ACID A]
IC50 ([1]; read-out: IC50): 0.175 µM
IC50 ([4]; read-out: IC50): 0.34 µM

CC(C)=CCC/C(C)=C/CC/C(C)=C/CCC(=O)NO
IC50 [4]: Not Active

CC(C)=CCC/C(C)=C/CC/C(C)=C/COC(=O)CCC(=O)O
IC50 ([1]; read-out: IC50): 130 µM
IC50 ([4]; read-out: IC50): 100 µM

CC(C)=CCC/C(C)=C/CC/C(C)=C/CC(=O)CCCC(=O)O
IC50 ([1]; read-out: IC50): 60 µM
IC50 ([4]; read-out: IC50): 35 µM

CC(C)=CCC/C(C)=C/CC/C(C)=C/COC(=O)CC(=O)O
IC50 ([1]; read-out: IC50): 160 µM
IC50 ([4]; read-out: IC50): 80 µM

CCOC(=O)C(C/C=C/c1ncc(CN[C@H](C(=O)N[C@@H](Cc2ccccc2)C(=O)N[C@@H](CCSC)C(=O)O)C(C)C)n1C)(C/C=C(\C)CC/C=C(\C)CCC=C(C)C)C(=O)O (stereo partly specified)
Ki [2]: 0.5 µM
IC50 ([1]; read-out: IC50): 0.64 µM
inhibition [5]: inactive
inhibition [6]: inactive
inhibition (KB [7]): inactive
IC50 (Plasmodium falciparum): 17.2 µM
Ki [8]: 15 µM
Ki [9]: 17 µM

CC(C)=CCC/C(C)=C/CC/C(C)=C/C=C/C(=O)NC(C(=O)O)C(=O)O
IC50 ([1]; read-out: IC50): 10 µM

CC(C)=CCC/C(C)=C/CC/C(C)=C/C(c1nccn1C)C(CC(=O)O)C(=O)O (stereo unspecified)
IC50 ([1]; read-out: IC50): 12 µM

CC(C)=CCC/C(C)=C/CC/C(C)=C/CCC(=O)CCC(=O)O
IC50 ([1]; read-out: IC50): > 200 µM
IC50 ([4]; read-out: IC50): 80 µM

CC(C)=CCC/C(C)=C/CC/C(C)=C/CCC(=O)NS(=O)(=O)O
IC50 ([1]; read-out: IC50): 85 µM
IC50 ([4]; read-out: IC50): > 200 µM

CC(C)=CCC/C(C)=C/CC/C(C)=C/C/C=C/C(=O)O
IC50 ([1]; read-out: IC50): 130 µM
IC50 ([4]; read-out: IC50): 40 µM

CC(C)=CCC/C(C)=C/CC/C(C)=C/COC(C(=O)O)C(=O)O
IC50 ([1]; read-out: IC50): 0.88 µM
IC50 ([4]; read-out: IC50): 5 µM

CC(C)=CCC/C(C)=C/CC/C(C)=C/C=C(C(=O)O)C(=O)O
IC50 [1]: Not Active

CC(C)=CCC/C(C)=C/CC/C(C)=C/CCC(N)=O
IC50 ([1]; read-out: IC50): > 200 µM
IC50 [4]: Not Active

CCOC(=O)C(C/C=C(\C)CC/C=C(\C)CCC=C(C)C)(CCCc1ncc(CN[C@H](C(=O)N[C@@H](Cc2ccccc2)C(=O)N[C@@H](CCSC)C(=O)OC)C(C)C)n1C)C(=O)OCC
IC50 [1]: Not Active
inhibition at 10 µM [5]: 54%
Activity [10]: inactive
Activity (KB [11]): inactive
inhibition at 10 µM (KB [7]): 44%
IC50 (Plasmodium falciparum): 1 µM

CC(C)=CCC/C(C)=C/CC/C(C)=C/CCCC(=O)O
IC50 ([1]; read-out: IC50): 170 µM
IC50 ([4]; read-out: IC50): 42 µM
